Results published in ChEMBL document CHEMBL1125654, “New inhibitors of human renin that contain novel replacements at the P2 site” (J Med Chem, 1991).

Columns and labels:
Renin [1] = molecular target: T1, Renin (Homo sapiens, UniProt P00797); assay: Inhibitory activity against human plasma renin; type: cell-free
T1 sequence (P00797 whole entry): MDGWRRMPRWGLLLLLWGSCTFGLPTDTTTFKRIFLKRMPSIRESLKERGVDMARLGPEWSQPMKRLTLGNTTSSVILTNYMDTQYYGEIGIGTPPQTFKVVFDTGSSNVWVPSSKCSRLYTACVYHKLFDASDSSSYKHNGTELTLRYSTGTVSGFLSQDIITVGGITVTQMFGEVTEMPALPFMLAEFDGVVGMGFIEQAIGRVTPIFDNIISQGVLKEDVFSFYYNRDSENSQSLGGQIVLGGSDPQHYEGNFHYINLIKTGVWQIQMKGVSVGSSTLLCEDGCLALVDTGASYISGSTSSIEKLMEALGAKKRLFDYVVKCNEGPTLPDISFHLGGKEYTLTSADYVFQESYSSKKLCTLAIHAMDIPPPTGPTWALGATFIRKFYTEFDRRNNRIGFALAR

Renin [2] = molecular target: T1, Renin; assay: Inhibitory activity against monkey plasma renin.; type: cell-free, Cercopithecidae; settings: target entry is the homologue from another species
Method in brief: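 Plasma from salt-depleted, furosemide-treated monkeys (native renin and angiotensinogen) incubated with maleate buffer (pH 6.0), PMSF and inhibitor in DMSO for 60 min at 37 °C. Plasma renin activity was 3–8 ng AI/mL per h. Percent inhibition was taken vs DMSO vehicle tubes, and IC50 from six concentrations by nonlinear regression.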

[3] = Partition coefficient (logD7.4); settings: octanol/water
Cathepsin D = molecular target: T2, Cathepsin D (Bos taurus, UniProt P80209); assay: Inhibitory activity against bovine cathepsin D was determined
T2 sequence (P80209 whole entry): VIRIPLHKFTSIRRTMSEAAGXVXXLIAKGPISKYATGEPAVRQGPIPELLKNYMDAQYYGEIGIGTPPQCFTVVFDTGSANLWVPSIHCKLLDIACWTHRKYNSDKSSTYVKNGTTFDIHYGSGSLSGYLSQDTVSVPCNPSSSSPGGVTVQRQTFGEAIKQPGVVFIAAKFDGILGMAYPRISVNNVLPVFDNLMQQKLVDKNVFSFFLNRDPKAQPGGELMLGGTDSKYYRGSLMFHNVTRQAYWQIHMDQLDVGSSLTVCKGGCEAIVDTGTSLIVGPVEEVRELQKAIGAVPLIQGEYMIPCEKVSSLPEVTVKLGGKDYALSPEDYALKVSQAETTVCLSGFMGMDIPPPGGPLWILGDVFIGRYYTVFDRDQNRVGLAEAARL
Method in brief: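 Bovine cathepsin D activity assayed in duplicate as hydrolysis of bovine hemoglobin (2× crystallized) at pH 3.2, 37 °C. Net absorbance at 280 nm read in acid-precipitated supernatants of inhibited vs uninhibited controls. IC50 from six inhibitor concentrations by nonlinear regression.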

IC50 (Renin [1]) [nM]	IC50 (Renin [2]) [nM]	logD ([3]; pH 7.4, logD)	SMILES	logD ([3]; pH 7.4)	IC50 (Cathepsin D) [nM]
540	390	7.09	CCC(C)CNC(=O)C[C@H](O)C(CC(C)C)NC(=O)C(CCCn1cccc1)NC(=O)C(Cc1cccc2ccccc12)Cc1cccc2ccccc12 (stereo partly specified)		
9350	2490	5.7	CCC(C)CNC(=O)C[C@H](O)C(CC(C)C)NC(=O)C(CCNC(=S)NC)NC(=O)C(Cc1cccc2ccccc12)Cc1cccc2ccccc12 (stereo partly specified)		
	90	4.67	CS/C(=N\CCCCC(NC(=O)C(Cc1cccc2ccccc12)Cc1cccc2ccccc12)C(=O)NC(CC(C)C)[C@@H](O)CC(=O)N1CCOC(CCN)C1)NC#N (stereo partly specified)		
	2.3	2.93	C/N=C(\S)NCCCCC(NC(=O)C(Cc1ccccc1)NS(=O)(=O)N1CCOCC1)C(=O)NC(CC1CCCCC1)[C@H](O)C(F)(F)C(=O)N1CCOC(CCN)C1 (stereo partly specified)		
	100	5.56	CCC(C)CNC(=O)C[C@H](O)C(CC(C)C)NC(=O)C(C/C=C\CNC(C)=O)NC(=O)C(Cc1cccc2ccccc12)Cc1cccc2ccccc12 (stereo partly specified)		
61	85		CCC(C)CNC(=O)C[C@H](O)C(CC(C)C)NC(=O)C(Cc1cnc[nH]1)NC(=O)C(Cc1cccc2ccccc12)Cc1cccc2ccccc12 (stereo partly specified)		
20	36	1.68	C/N=C(\S)NCCCCC(NC(=O)C(CC(=O)N1CCOCC1)Cc1cccc2ccccc12)C(=O)NC(CC1CCCCC1)[C@@H](O)CC(=O)N1CCOC(CCN)C1 (stereo partly specified)		
	350	5.5	CNC(=S)NCCCCC(NC(=O)C(Cc1cccc2ccccc12)Cc1cccc2ccccc12)C(=O)NC(CC(C)C)[C@@H](O)C(F)(F)C(=O)N1CCOC(CCN)C1 (stereo partly specified)		
150	248	7.37	CCC(C)CNC(=O)C[C@H](O)C(CC(C)C)NC(=O)C(CC#CCNC(=O)OCc1ccccc1)NC(=O)C(Cc1cccc2ccccc12)Cc1cccc2ccccc12 (stereo partly specified)		
	27	2.64	CNC(=S)NCCCCC(NC(=O)C(Cc1ccccc1)S(=O)(=O)C(C)(C)C)C(=O)NC(CC1CCCCC1)[C@@H](O)CC(=O)N1CCOC(CCN)C1 (stereo partly specified)		
58	138	6.6	CCC(C)CNC(=O)C[C@H](O)C(CC(C)C)NC(=O)C(CCCCNC(=S)Nc1ccccc1)NC(=O)C(Cc1cccc2ccccc12)Cc1cccc2ccccc12 (stereo partly specified)		
50	89	5.31	CCC(C)CNC(=O)C[C@H](O)C(CC(C)C)NC(=O)C(CCCCNC(N)=O)NC(=O)C(Cc1cccc2ccccc12)Cc1cccc2ccccc12 (stereo partly specified)		
	11		CC(C)(C)OC(=O)NCC#CCC(NC(=O)C(Cc1ccccc1)NS(=O)(=O)N1CCOCC1)C(=O)NC(CC1CCCCC1)[C@@H](O)CC(=O)N1CCOC(CCN)C1 (stereo in doubt; 61a)	3.96	
	3.3	2.32	CC(C)CC(NC(=O)C(CCCCNC(=O)OCc1ccccc1)NC(=O)C(Cc1ccccc1)NS(=O)(=O)N1CCOCC1)C(=O)C(F)(F)C(=O)N1CCOC(CCN)C1 (stereo unspecified)		
2900	8000	7.69	CC(C)CC(NC(=O)C[C@H](O)C(CC(C)C)NC(=O)C(CCCCNC(=O)OCc1ccccc1)NC(=O)C(Cc1cccc2ccccc12)Cc1cccc2ccccc12)C(=O)NCc1ccccc1 (stereo partly specified)		
6.2	36	4.38	CCC(C)CNC(=O)C[C@H](O)C(CC(C)C)NC(=O)C(CCCCNC(C)=O)NC(=O)C(Cc1cccc2ccccc12)Cc1cccc2ccccc12 (stereo partly specified)		
87	144	7.21	CCC(C)CNC(=O)C[C@H](O)C(CC(C)C)NC(=O)C(CCCCn1cccc1)NC(=O)C(Cc1cccc2ccccc12)Cc1cccc2ccccc12 (stereo partly specified)		

IC50 (Renin [1]) [nM]	IC50 (Renin [2]) [nM]	logD ([3]; pH 7.4, logD)	SMILES	logD ([3]; pH 7.4)	IC50 (Cathepsin D) [nM]
	350	1.68	CS/C(=N\CCCCC(NC(=O)C(CC(=O)N1CCOCC1)Cc1cccc2ccccc12)C(=O)NC(CC(C)C)[C@@H](O)CC(=O)N1CCOC(CCN)C1)NC#N (stereo partly specified)		
	3.3	2.9	C/N=C(\S)NCC#CCC(NC(=O)C(Cc1ccccc1)NS(=O)(=O)N1CCOCC1)C(=O)NC(CC1CCCCC1)[C@@H](O)CC(=O)N1CCOC(CCN)C1 (stereo partly specified)		
	700	3.13	CC(C)(C)OC(=O)NCC#CCC(NC(=O)C(Cc1ccccc1)NS(=O)(=O)N1CCOCC1)C(=O)NC(CC1CCCCC1)[C@@H](O)CC(=O)N1CCOC(CCN)C1 (stereo in doubt; 61b)		
	0.5	2.12	CC(=O)NCC#CCC(NC(=O)C(Cc1ccccc1)NS(=O)(=O)N1CCOCC1)C(=O)NC(CC1CCCCC1)[C@@H](O)CC(=O)N1CCOC(CCN)C1 (stereo partly specified)		
48	44	5.64	CCC(C)CNC(=O)C[C@H](O)C(CC(C)C)NC(=O)C(CCCCCCN=C(S)NC)NC(=O)C(Cc1cccc2ccccc12)Cc1cccc2ccccc12 (stereo partly specified)		
> 10000	4150	4.4	CCC(C)CNC(=O)C[C@H](O)C(CC(C)C)NC(=O)C(CCNC(C)=O)NC(=O)C(Cc1cccc2ccccc12)Cc1cccc2ccccc12 (stereo partly specified)		
	47	6.63	CCC(C)CNC(=O)C[C@H](O)C(CC1CCCCC1)NC(=O)C(CCCC/N=C(/S)NC)NC(=O)C(Cc1cccc2ccccc12)Cc1cccc2ccccc12 (stereo partly specified)		3200
41	26	5.23	CCC(C)CNC(=O)C[C@H](O)C(CC(C)C)NC(=O)C(C/C=C/C/N=C(/S)NC)NC(=O)C(Cc1cccc2ccccc12)Cc1cccc2ccccc12 (stereo partly specified)		
	48	5.46	CNC(=S)NCC#CCC(NC(=O)C(Cc1cccc2ccccc12)Cc1cccc2ccccc12)C(=O)NC(CC1CCCCC1)[C@@H](O)CC(=O)N1CCOC(CCN)C1 (stereo partly specified)		
29	44	5.63	CCC(C)CNC(=O)C[C@H](O)C(CC(C)C)NC(=O)C(CCCCNC(=O)NC)NC(=O)C(Cc1cccc2ccccc12)Cc1cccc2ccccc12 (stereo partly specified)		
5.4	5	2.25	NCCC1CN(C(=O)C[C@H](O)C(CC2CCCCC2)NC(=O)C(Cc2c[nH]cn2)NC(=O)C(Cc2ccccc2)NS(=O)(=O)N2CCOCC2)CCO1 (stereo partly specified)		
2580	3490	5.25	CCC(C)CNC(=O)C[C@H](O)C(CC(C)C)NC(=O)C(CCCCN)NC(=O)C(Cc1cccc2ccccc12)Cc1cccc2ccccc12 (stereo partly specified)		
19	41	5.51	CCC(C)CNC(=O)C[C@H](O)C(CC(C)C)NC(=O)C(CCCCNC(=NC#N)SC)NC(=O)C(Cc1cccc2ccccc12)Cc1cccc2ccccc12 (stereo partly specified)		
40	39	5.41	CCC(C)CNC(=O)C[C@H](O)C(CC(C)C)NC(=O)C(CCCCCNC(=S)NC)NC(=O)C(Cc1cccc2ccccc12)Cc1cccc2ccccc12 (stereo partly specified)		
	10600	4.83	CNC(=S)NCCCCC(NC(=O)C(Cc1cccc2ccccc12)Cc1cccc2ccccc12)C(=O)NC(CC(C)C)[C@@H](O)CC(=O)N(C)OC (stereo partly specified)		
	8.7	5.44	NCCC1CN(C(=O)C[C@H](O)C(CC2CCCCC2)NC(=O)C(CC#CCNC=O)NC(=O)C(Cc2cccc3ccccc23)Cc2cccc3ccccc23)CCO1 (stereo partly specified)		
29	41		CCC(C)CNC(=O)C[C@H](O)C(CC(C)C)NC(=O)C(CC#CCNC(C)=O)NC(=O)C(Cc1cccc2ccccc12)Cc1cccc2ccccc12 (stereo in doubt; 55b)	5.06	

SMILES	IC50 (Renin [1]) [nM]	IC50 (Renin [2]) [nM]	logD ([3]; pH 7.4, logD)	logD ([3]; pH 7.4)	IC50 (Cathepsin D) [nM]
CC(C)CC(NC(=O)C[C@H](O)C(CC(C)C)NC(=O)C(CCCCNC(=N)N[N+](=O)[O-])NC(=O)C(Cc1cccc2ccccc12)Cc1cccc2ccccc12)C(=O)NCc1ccccc1 (stereo partly specified)	15	49		5.51	
CCC(C)CNC(=O)C[C@H](O)C(CC(C)C)NC(=O)C(CCCCC/N=C(\N)N[N+](=O)[O-])NC(=O)C(Cc1cccc2ccccc12)Cc1cccc2ccccc12 (stereo partly specified)	26	20		5.1	1470
CC(C)CC(NC(=O)C(CCCC/N=C(/N)N[N+](=O)[O-])NC(=O)C(Cc1cccc2ccccc12)Cc1cccc2ccccc12)[C@@H](O)CC(=O)N1CCOC(CCN)C1 (stereo partly specified)	45	40		4.09	
N=C(NCC#CCC(NC(=O)C(Cc1cccc2ccccc12)Cc1cccc2ccccc12)C(=O)NC(CC1CCCCC1)[C@@H](O)CC(=O)N1CCOC(CCN)C1)N[N+](=O)[O-] (stereo partly specified)		12		4.73	
CC(C)CC(NC(=O)C(CCCC/N=C(/N)N[N+](=O)[O-])NC(=O)C(CC(=O)N1CCOCC1)Cc1cccc2ccccc12)[C@@H](O)CC(=O)N1CCOC(CCN)C1 (stereo partly specified)		395		1.95	
